Results published in ChEMBL document CHEMBL1137710, “Synthesis and in vitro antitumor activity of new quinoxaline derivatives” (2009).

Experiments:
Type in all cases: functional
[1] = tested on: SR; test: Growth inhibition of human SR cells after 48 hrs by sulforhodamine B assay
Summary of the method: (§1)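 Run in the NCI 60-human-tumour-cell-line panel, tested over a 5-log dose range. Dose–response curves gave three values per cell line, each as a log10 molar concentration: GI50 (50% inhibition of net cell growth), TGI (total inhibition of net growth) and LC50 (50% net cell death). The mean graph midpoint is the arithmetic mean over all lines, with insensitive lines entered at the highest concentration tested.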

[2] = tested on: EKVX; test: Growth inhibition of human EKVX cells after 48 hrs by sulforhodamine B assay
Summary of the method: (§2)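 NCI 60-human-tumor-cell-line panel, with compounds tested over a 5-log dose range. Values are taken from dose-response curves as log10 molar concentrations: GI50 is 50% net growth inhibition, TGI is total growth inhibition, and LC50 is 50% net cell death.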

[3] = tested on: 786-0; test: Growth inhibition of human 786-0 cells after 48 hrs by sulforhodamine B assay; conditions: 786-0, 48 h; summary of the method: as §2
[4] = tested on: NCI/ADR-RES; test: Growth inhibition of human NCI/ADR-RES cells after 48 hrs by sulforhodamine B assay; summary of the method: as §2
[5] = tested on: SF-539; test: Growth inhibition of human SF539 cells after 48 hrs by sulforhodamine B assay; conditions: SF-539, 48 h; summary of the method: as §2
[6] = tested on: HOP-62; test: Growth inhibition of human HOP62 cells after 48 hrs by sulforhodamine B assay; conditions: HOP-62, 48 h; summary of the method: as §2
[7] = tested on: T47D; test: Growth inhibition of human T47D cells after 48 hrs by sulforhodamine B assay; summary of the method: as §1
[8] = tested on: OVCAR-3; test: Growth inhibition of human OVCAR-3 cells after 48 hrs by sulforhodamine B assay; conditions: OVCAR-3, 48 h; summary of the method: as §2
[9] = tested on: HL-60(TB); test: Growth inhibition of human HL-60(TB) cells after 48 hrs by sulforhodamine B assay; conditions: HL-60, 48 h
Summary of the method: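 Tested only on compounds active in a three-line prescreen, in the NCI 60-human-tumour-cell-line panel over a 5-log dose range. Values come from dose–response curves as log10 molar GI50, the concentration inhibiting 50% net cell growth. Log10 TGI (total growth inhibition) and log10 LC50 (50% net cell death) were derived too. Mean graph midpoints include insensitive lines at the highest concentration tested.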

[10] = tested on: CCRF-CEM; test: Growth inhibition of human CCRF-CEM cells after 48 hrs by sulforhodamine B assay; summary of the method: as §2
[11] = tested on: MOLT-4; test: Growth inhibition of human MOLT4 cells after 48 hrs by sulforhodamine B assay; conditions: MOLT-4, 48 h; summary of the method: as §2
[12] = Growth inhibition of human Hs 578T cells after 48 hrs by sulforhodamine B assay; summary of the method: as §2
[13] = tested on: SN12C; test: Growth inhibition of human SN12C cells after 48 hrs by sulforhodamine B assay; summary of the method: as §1
[14] = tested on: Malme-3M; test: Growth inhibition of human MALME-3M cells after 48 hrs by sulforhodamine B assay; summary of the method: as §2
[15] = tested on: CAKI-1; test: Growth inhibition of human Caki1 cells after 48 hrs by sulforhodamine B assay; conditions: CAKI-1, 48 h; summary of the method: as §2
[16] = tested on: NCI-H522; test: Growth inhibition of human NCI-H522 cells after 48 hrs by sulforhodamine B assay; conditions: NCI-H522, 48 h; summary of the method: as §2
[17] = tested on: LOX IMVI; test: Growth inhibition of human LOXIMVI cells after 48 hrs by sulforhodamine B assay; summary of the method: as §2
[18] = tested on: OVCAR-5; test: Growth inhibition of human OVCAR5 cells after 48 hrs by sulforhodamine B assay; conditions: OVCAR-5, 48 h; summary of the method: as §2
[19] = tested on: ACHN; test: Growth inhibition of human ACHN cells after 48 hrs by sulforhodamine B assay
[20] = tested on: SK-MEL-2; test: Growth inhibition of human SK-MEL-2 cells after 48 hrs by sulforhodamine B assay; conditions: SK-MEL-2, 48 h; summary of the method: as §2
[21] = tested on: A498; test: Growth inhibition of human A498 cells after 48 hrs by sulforhodamine B assay; conditions: A498, 48 h; summary of the method: as §2
[22] = tested on: HCT-15; test: Growth inhibition of human HCT15 cells after 48 hrs by sulforhodamine B assay; conditions: HCT-15, 48 h; summary of the method: as §2
[23] = tested on: NCI-H322M; test: Growth inhibition of human NCI-H322M cells after 48 hrs by sulforhodamine B assay; summary of the method: as §2
[24] = tested on: KM12; test: Growth inhibition of human KM12 cells after 48 hrs by sulforhodamine B assay; conditions: KM12, 48 h; summary of the method: as §2
[25] = tested on: K562; test: Growth inhibition of human K562 cells after 48 hrs by sulforhodamine B assay; conditions: K562, 48 h; summary of the method: as §2
[26] = tested on: UO-31; test: Growth inhibition of human UO31 cells after 48 hrs by sulforhodamine B assay; conditions: UO-31, 48 h; summary of the method: as §1
[27] = read-out: pLC50 (the source's name) (converted)

Which LC50 (concentration giving 50% net cell death) [1] does the source give for `Nc1cc(N)c2nc(-c3ccccc3)c(Oc3ccc(Cl)c(Cl)c3)nc2c1` here?
Its LC50 (concentration giving 50% net cell death) is greater than 100 µM.

And the GI50 [2]?
The GI50 was 2.14 µM.

What about the LC50 (50% net cell kill) [2] of the same molecule?
The LC50 (50% net cell kill) was 41.7 µM.

And the TGI ([2]; read-out: pTGI (converted))?
Its TGI is 8.32 µM.

And the GI50 [3]?
The GI50 was 12.6 µM.

And the CC50 [3, 27]?
The CC50 was greater than 100 µM.

And the TGI ([3]; read-out: pTGI (converted))?
The TGI was 44.7 µM.

What about the GI50 [4] of the same molecule?
The GI50 was 11.7 µM.

And the CC50 [4, 27]?
The CC50 was greater than 100 µM.

What about the TGI ([4]; read-out: pTGI (converted)) of the same molecule?
Its TGI is 36.3 µM.

What about the GI50 [5] of the same molecule?
The GI50 was 13.5 µM.

And the LC50 [5]?
The LC50 was 64.6 µM.

What about the TGI ([5]; read-out: pTGI (converted)) of the same molecule?
Its TGI is 29.5 µM.

And the GI50 [6]?
Its GI50 is 17 µM.

And the LC50 [6]?
Its LC50 is 85.1 µM.

And the TGI ([6]; read-out: pTGI (converted))?
The TGI was 38 µM.

What about the GI50 [7] of the same molecule?
Its GI50 is 24.5 µM.

What about the CC50 [7, 27] of the same molecule?
Its CC50 is greater than 100 µM.

And the TGI ([7]; read-out: pTGI (converted))?
The TGI was 79.4 µM.

And the GI50 [8]?
Its GI50 is 10.7 µM.

What about the CC50 [8, 27] of the same molecule?
Its CC50 is 66.1 µM.

What about the TGI ([8]; read-out: pTGI (converted)) of the same molecule?
The TGI was 26.9 µM.

What about the GI50 [9] of the same molecule?
Its GI50 is 5.13 µM.

What about the LC50 [9] of the same molecule?
Its LC50 is greater than 100 µM.

And the TGI ([9]; read-out: pTGI (converted))?
Its TGI is greater than 100 µM.

What about the GI50 [10] of the same molecule?
Its GI50 is 2.95 µM.

What about the LC50 [10] of the same molecule?
The LC50 was greater than 100 µM.

What about the TGI ([10]; read-out: pTGI (converted)) of the same molecule?
The TGI was greater than 100 µM.

And the GI50 [11]?
Its GI50 is 6.31 µM.

What about the LC50 [11] of the same molecule?
The LC50 was greater than 100 µM.

And the TGI ([11]; read-out: pTGI (converted))?
Its TGI is greater than 100 µM.

What about the GI50 [12] of the same molecule?
Its GI50 is 10.7 µM.

What about the CC50 [12, 27] of the same molecule?
The CC50 was greater than 100 µM.

What about the TGI ([12]; read-out: pTGI (converted)) of the same molecule?
Its TGI is 33.9 µM.

What about the GI50 [13] of the same molecule?
Its GI50 is 11.5 µM.

And the CC50 [13, 27]?
The CC50 was greater than 100 µM.

And the TGI ([13]; read-out: pTGI (converted))?
The TGI was greater than 100 µM.

And the GI50 [14]?
The GI50 was 15.8 µM.

What about the CC50 [14, 27] of the same molecule?
The CC50 was 89.1 µM.

What about the TGI ([14]; read-out: pTGI (converted)) of the same molecule?
Its TGI is 37.2 µM.

And the GI50 [15]?
The GI50 was 15.8 µM.

What about the CC50 [15, 27] of the same molecule?
The CC50 was greater than 100 µM.

What about the TGI ([15]; read-out: pTGI (converted)) of the same molecule?
Its TGI is greater than 100 µM.

And the GI50 [16]?
The GI50 was 8.32 µM.

And the LC50 [16]?
Its LC50 is greater than 100 µM.

And the TGI ([16]; read-out: pTGI (converted))?
Its TGI is 33.9 µM.

What about the GI50 [17] of the same molecule?
The GI50 was 16.2 µM.

What about the LC50 [17] of the same molecule?
The LC50 was 72.4 µM.

What about the TGI ([17]; read-out: pTGI (converted)) of the same molecule?
The TGI was 33.9 µM.

What about the GI50 [18] of the same molecule?
The GI50 was 25.1 µM.

And the CC50 [18, 27]?
Its CC50 is greater than 100 µM.

And the TGI ([18]; read-out: pTGI (converted))?
Its TGI is 58.9 µM.

And the GI50 [19]?
Its GI50 is 9.33 µM.

And the CC50 [19, 27]?
Its CC50 is greater than 100 µM.

What about the TGI ([19]; read-out: pTGI (converted)) of the same molecule?
The TGI was 47.9 µM.

And the GI50 [20]?
Its GI50 is 5.62 µM.

And the CC50 [20, 27]?
The CC50 was 89.1 µM.

What about the TGI ([20]; read-out: pTGI (converted)) of the same molecule?
Its TGI is 23.4 µM.

And the GI50 [21]?
The GI50 was 91.2 µM.

And the CC50 [21, 27]?
The CC50 was greater than 100 µM.

And the TGI ([21]; read-out: pTGI (converted))?
Its TGI is greater than 100 µM.

And the GI50 [22]?
Its GI50 is 20 µM.

And the LC50 [22]?
Its LC50 is greater than 100 µM.

What about the TGI ([22]; read-out: pTGI (converted)) of the same molecule?
The TGI was greater than 100 µM.

And the GI50 [23]?
The GI50 was 21.4 µM.

And the LC50 [23]?
The LC50 was greater than 100 µM.

And the TGI ([23]; read-out: pTGI (converted))?
Its TGI is 58.9 µM.

And the GI50 [24]?
The GI50 was 6.31 µM.

What about the LC50 (50% net cell kill) [24] of the same molecule?
Its LC50 (50% net cell kill) is greater than 100 µM.

And the TGI ([24]; read-out: pTGI (converted))?
Its TGI is 39.8 µM.

What about the GI50 [25] of the same molecule?
The GI50 was 3.55 µM.

And the LC50 [25]?
Its LC50 is greater than 100 µM.

And the TGI ([25]; read-out: pTGI (converted))?
The TGI was greater than 100 µM.

What about the GI50 [26] of the same molecule?
Its GI50 is 4.07 µM.

What about the CC50 [26, 27] of the same molecule?
The CC50 was greater than 100 µM.

What about the TGI ([26]; read-out: pTGI (converted)) of the same molecule?
Its TGI is greater than 100 µM.
